Mdm2 ligase inh: Mdm2 E3 ligase (human) inhibition | Q00987 | cell-based MDM2 ubiquitination luciferase reporter, 2 h; 0 = plate control, 100 = twice control, blank-subtracted | signal enhancement, % at 5 µM | 0.11% of 210,000 active | AID 1230;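 active = signal enhancement of 30% or more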;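 note: luminescence tracks abundance of the self-degrading MDM2-luciferase fusion protein; higher signal means inhibition of MDM2 E3 ligase activity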
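Test system: mammalian cells stably expressing self-ubiquitinating, self-degrading MDM2 E3–luciferase fusion; Amount: 2000 cells in each well; Medium: DMEM; Schedule: 4 h settle plus 2 h compound, 37 °C; Technique: SteadyLite luciferase luminescence after 15 min room-temperature reagent incubation; Benchmarks: plate control and blank wells.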
Arbovirus anti: blocks arbovirus infection | arbovirus infection cell-based antiviral screen | inhibition, % at 10 µM | 0.37% of 200,000 active | AID 1251; in the data active = inhibition above about 30%
Calpain2 inh: calpain II (pig) inhibition. inhibition, % at 16 µM. 0.37% of 220,000 active. purified calpain II, fluorogenic peptide substrate, 30 min;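 active = inhibition above about 50%, limit read from the data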
KCC2 mod: KCC2 (human) Cl- transport modulation; Q9H2X9; 2.2% of 190,000 active; KCC2 cells, thallium flux FluoZin-2 fluorescence; B-score of Tl+ flux slope (higher = more flux/activation; lower = inhibition) at 10 µM;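 active = thallium flux slope and its plate-corrected score both differing from the plate sample mean at a set confidence after two filtering rounds, in either direction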;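 note: slope of fluorescence scaled to starting intensity during 10 to 20 s after thallium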
Target sequence (Q9H2X9 whole entry, looked up): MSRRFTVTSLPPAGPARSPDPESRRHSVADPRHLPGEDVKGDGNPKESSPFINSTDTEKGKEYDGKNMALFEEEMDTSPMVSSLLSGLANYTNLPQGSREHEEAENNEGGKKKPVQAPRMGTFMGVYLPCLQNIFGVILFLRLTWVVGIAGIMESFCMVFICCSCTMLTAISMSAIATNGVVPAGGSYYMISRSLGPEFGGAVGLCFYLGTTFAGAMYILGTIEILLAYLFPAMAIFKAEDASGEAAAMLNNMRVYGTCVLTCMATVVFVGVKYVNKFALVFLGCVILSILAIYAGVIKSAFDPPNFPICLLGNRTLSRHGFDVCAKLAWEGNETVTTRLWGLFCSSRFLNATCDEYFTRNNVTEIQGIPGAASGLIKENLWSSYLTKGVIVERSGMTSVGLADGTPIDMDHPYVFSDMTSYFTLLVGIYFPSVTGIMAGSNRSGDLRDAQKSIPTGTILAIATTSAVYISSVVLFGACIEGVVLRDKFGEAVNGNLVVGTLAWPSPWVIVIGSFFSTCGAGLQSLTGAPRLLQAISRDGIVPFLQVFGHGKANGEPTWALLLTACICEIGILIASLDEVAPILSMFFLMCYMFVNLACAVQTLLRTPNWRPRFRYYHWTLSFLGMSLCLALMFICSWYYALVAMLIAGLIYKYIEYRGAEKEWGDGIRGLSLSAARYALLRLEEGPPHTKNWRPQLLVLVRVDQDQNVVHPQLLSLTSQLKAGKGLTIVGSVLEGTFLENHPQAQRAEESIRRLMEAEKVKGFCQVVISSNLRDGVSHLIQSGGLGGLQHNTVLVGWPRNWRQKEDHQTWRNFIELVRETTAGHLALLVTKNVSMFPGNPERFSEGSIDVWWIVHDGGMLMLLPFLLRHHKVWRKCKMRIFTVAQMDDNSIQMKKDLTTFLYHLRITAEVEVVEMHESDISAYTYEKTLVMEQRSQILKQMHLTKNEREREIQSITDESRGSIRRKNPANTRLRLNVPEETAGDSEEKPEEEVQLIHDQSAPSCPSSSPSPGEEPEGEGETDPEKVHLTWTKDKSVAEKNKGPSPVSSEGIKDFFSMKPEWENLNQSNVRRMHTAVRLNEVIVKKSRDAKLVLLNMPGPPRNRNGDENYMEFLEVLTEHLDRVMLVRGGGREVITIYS
ROMK mod: human ROMK K+ channel modulation, primary screen; Tet-inducible ROMK, thallium flux fluorescence; actives lie on both sides; B-score at 10 µM; 2% of 130,000 active; AID 1918;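 active = signal ratio slope over the read window, or its plate-corrected B-score, at least 3 SD from the plate mean, either direction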;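 note: B-score of the F/F0 ratio slope over 7 to 12 s after thallium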
PKD1 inh: PKD1 (human) kinase inhibition | PKD1 kinase fluorescence polarization assay | inhibition, % (concentration not given with the values) | 0.056% of 200,000 active; in the data active = inhibition above about 50%
ROMK hit retest: human ROMK channel modulation, retest confirmation. shares compounds with ROMK mod. ROMK thallium flux, fluorescence ratio; active compounds read low. normalized thallium flux (F/F0 slope) at 10 µM. 54% of 3,000 active;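 active = Flux at 10 µM at least 3 SD below or above vehicle control mean in one or both replicates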
Active calls of the source: *. The list is not random: actives were taken first. Their share in the collection is about 3.7%.

For CC(=O)NCCn1c(SCC(=O)NCc2ccco2)nc2ccccc2c1=O the results were Mdm2 ligase inh -1, Arbovirus anti 4, Calpain2 inh -4, KCC2 mod 2.8 and PKD1 inh 1.
Screening CC1CCN(S(=O)(=O)c2cccc(C(=O)N(Cc3ccccc3)c3ccccn3)c2)CC1 returned Mdm2 ligase inh -8, Arbovirus anti -2, Calpain2 inh -15, KCC2 mod -1, ROMK mod -4*, PKD1 inh -3 and ROMK hit retest 0.062*.
Cc1ccc(/C=C/C(=O)CCC(=O)O)cc1 was read as Mdm2 ligase inh -27, Arbovirus anti 16, Calpain2 inh 30, KCC2 mod -0.11, ROMK mod 0.14 and PKD1 inh 7.
Screening CC(C)(C)NC(=O)c1cc(F)c(F)cc1Cl returned Mdm2 ligase inh -1, Arbovirus anti 6, Calpain2 inh -37, ROMK mod 0.59 and PKD1 inh -1.
O=C(/C=C/c1ccc([N+](=O)[O-])cc1)N(c1ccccn1)C1CCCCC1 was read as Mdm2 ligase inh -3, Arbovirus anti 7, Calpain2 inh -49, KCC2 mod 0.17, ROMK mod 5.7*, PKD1 inh 6 and ROMK hit retest 0.076.
Clc1ccc(-c2c[n+](Cc3ccc(Cl)cc3Cl)c3n2CCCCC3)cc1 was read as Mdm2 ligase inh -11, Calpain2 inh 7 and ROMK hit retest 0.055*.
COc1ccc(CC(=O)NNC(=O)CSc2nc(C)c(C)c(=O)[nH]2)cc1 was read as Mdm2 ligase inh -6, Arbovirus anti -3, Calpain2 inh -15, KCC2 mod 0.22, ROMK mod 0.02 and PKD1 inh 3.
CCOC(=O)C1=C(O)c2ccccc2C(=O)/C1=C\c1ccc(CC)cc1 was read as Mdm2 ligase inh -1, Arbovirus anti -19, Calpain2 inh 18 and PKD1 inh -17.
Cc1c(NC(=S)NC(=O)c2ccc(-c3ccc(Cl)cc3)o2)cccc1C(=O)O was read as Mdm2 ligase inh 4, Arbovirus anti 4, Calpain2 inh -40, KCC2 mod -4.4, ROMK mod 3.5*, PKD1 inh 1 and ROMK hit retest 0.089.
For Oc1c(C=NCc2ccc(F)cc2)[nH]c2ccc(Br)c(Cl)c12 the results were Mdm2 ligase inh -3, Arbovirus anti -21, Calpain2 inh 18, ROMK mod -5.2*, PKD1 inh 2 and ROMK hit retest 0.047*.
Screening CCN(CC(=O)NC(C)(C)C)C(=O)c1ccc(Br)cc1 returned Mdm2 ligase inh -17, Arbovirus anti 7, Calpain2 inh -11, KCC2 mod 0.53, ROMK mod 0.67 and PKD1 inh 0.
`Cc1cc(C(=O)OCC(=O)N2c3ccccc3CC2C)c(C)o1` (stereo unspecified) gave Mdm2 ligase inh -6, Arbovirus anti -3, Calpain2 inh 11, KCC2 mod -1.8, ROMK mod -1.4, PKD1 inh 1 and ROMK hit retest inconclusive.
O=C1/C(=C\Nc2ccc(OC(F)(F)F)cc2)CCN1c1ncccn1 was read as Mdm2 ligase inh -6, Arbovirus anti -5, Calpain2 inh -5, ROMK mod 2.9*, PKD1 inh -6 and ROMK hit retest 0.083.
For O=c1c2ccccc2nc(/C=C/c2ccc([N+](=O)[O-])o2)n1CCCO the results were Mdm2 ligase inh 9, Arbovirus anti -39, Calpain2 inh -52, ROMK mod -3.1*, PKD1 inh -12 and ROMK hit retest 0.052*.
`CCOC(=O)Nc1ccc2nc(N3CCCCCC3)sc2c1` gave Calpain2 inh 6 and KCC2 mod -0.3.
`O=C(Nc1ccsc1C(=O)NC1CCCCC1)c1ccc(F)cc1` gave Mdm2 ligase inh -5, Arbovirus anti -9, Calpain2 inh -32, KCC2 mod 1.2 and PKD1 inh -14.
Fc1ccc(N/N=C/c2ccc(N3CCOCC3)cc2)c(F)c1 was read as Mdm2 ligase inh -18, Arbovirus anti -27, Calpain2 inh -2, KCC2 mod 0.28, ROMK mod -0.34 and PKD1 inh -2.
Screening COc1cccc(-c2csc(N3CCN(C(=O)C4CCCCC4)CC3)n2)c1 returned Mdm2 ligase inh -4, Arbovirus anti -5, Calpain2 inh 12, KCC2 mod -1.1, PKD1 inh -7 and ROMK hit retest inconclusive.
`CCN(CC)C(=O)CSc1nc2ccccc2c(=O)n1CC1CCCCC1` gave Mdm2 ligase inh 0, Arbovirus anti -19, Calpain2 inh 24, KCC2 mod -2.7, ROMK mod -2.4, PKD1 inh -8 and ROMK hit retest 0.061*.
COc1ccc2c(c1)c1nc3ccccc3nc1n2Cc1ccc(OC(C)C)c(OC)c1 was read as Mdm2 ligase inh 0, Arbovirus anti -5, Calpain2 inh -33, KCC2 mod -0.13, ROMK mod -3.4*, PKD1 inh 5 and ROMK hit retest 0.057*.
Screening CCOC(=O)N1CCN(C(=O)COc2ccc(Cl)c(C)c2)CC1 returned Mdm2 ligase inh 9, Arbovirus anti -1, Calpain2 inh -2, KCC2 mod 0.6, ROMK mod -3.6*, PKD1 inh -7 and ROMK hit retest 0.058*.
Screening CCCCn1nnc(NC(=S)NC(=O)c2cccs2)n1 returned Mdm2 ligase inh -13, Arbovirus anti 10, Calpain2 inh 11, KCC2 mod 2.7 and PKD1 inh -4.
Screening CCOc1ccccc1C1C(C#N)=C(N)Oc2cc(N)ccc21 (stereo unspecified) returned Mdm2 ligase inh -4, Arbovirus anti -8, Calpain2 inh -48, KCC2 mod -0.86, ROMK mod -4.2*, PKD1 inh -11 and ROMK hit retest 0.053*.
Screening Cn1c(=O)c(Cc2ccccc2)c(O)c2ccccc21 returned Mdm2 ligase inh -2, Arbovirus anti 5, Calpain2 inh -50, KCC2 mod 1 and PKD1 inh -4.
For CCCS(=O)(=O)c1nnnn1-c1cccc(OC)c1 the results were Mdm2 ligase inh -8, Arbovirus anti -39, Calpain2 inh -14, KCC2 mod 0.12, ROMK mod -8.4*, PKD1 inh 5 and ROMK hit retest 0.046*.
For CS(=O)(=O)N1CCN(C(=O)Cc2ccccc2Cl)CC1 the results were Mdm2 ligase inh -3, Arbovirus anti 4, Calpain2 inh -18, KCC2 mod 1.2, ROMK mod 0.93 and PKD1 inh -6.

Assay outcomes from PubChem.
